Source: PubChem BioAssay
RAD52 inh – RAD52 DNA annealing inhibitors, primary screen, biochemical, FRET, single point, set 2; inhibition, % at 18.7 µM; 360,000 tested, 0.46% active; recombinant RAD52 DNA annealing, FRET fluorescence;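 active means every replicate showing at least 50% inhibition; inconclusive means mean inhibition at least 50% but not in every replicate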
MLL AF4-AF9 inh – inhibitors of AF4 peptide binding to AF9, primary screen, biochemical, AlphaScreen, biotin-AF4 peptide, FLAG-AF9, single point; Protein AF-9 (Homo sapiens), P42568; inhibition, % at 10 µM; 350,000 tested, 0.47% active; AID 651704, 2012;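 active means every replicate reaching a set inhibition limit, whatever the replicate mean, cut at about 25% in these data; inconclusive means mean inhibition reaches that limit but some replicates miss it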
RAD54 inh – inhibitors of human RAD54 branch migration, primary screen, biochemical, fluorescence, single point | RAD54 Holliday junction branch migration, FAM/BHQ fluorescence | inhibition, % at 10.4 µM | 360,000 tested, 0.14% active;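 active means mean normalized replicate activity at least 40 and at least half of replicates scoring 40 or more; inconclusive means only one of the two criteria met; inactive means mean below 40 and under half of replicates reaching 40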;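 further: inhibitors cause a drop in the FAM fluorescence signal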
FN deposit inh – inhibitors of fibronectin matrix deposition, primary screen, AH1F cells, Alexa488-fibronectin fluorescence, plate reader. AH1F fibroblasts, overnight. inhibition, % at 12.6 µM. 350,000 tested, 0.086% active;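 active means mean inhibition across replicates of 30% or more, regardless of how many single replicates reach that level; inconclusive means mean under 30% yet at least half of replicates reach 30%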
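Assay system: AH1F fibroblasts assembling fluorescent fibronectin matrix; Amount: 10000 AH1F cells per well; Buffer or medium: DMEM, 2% serum; Probe or stimulus: Alexa488-fibronectin, 24 nM final in well; Doses: single compound dose, delivered by pin transfer; Incubation: 1 h adhesion, overnight exposure; Measured by: fluorescence 485/525 nm; Read-out: fibronectin deposition inhibition.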
N-glyco inh – increase of ERlucT glycosylation luciferase signal, primary screen, N-linked glycosylation inhibitor project, D54 ERlucT cells, luminescence, set 2 | D54 ERlucT glycosylation luciferase reporter, 24 h; percent of 100 nM tunicamycin response | reporter increase, % at 12.5 µM | 360,000 tested, 0.23% active | AID 588692, 2011;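 active means mean luciferase reporter signal, scaled so untreated is 0 and the glycosylation-blocking control 100, at or above a set limit in every replicate; inconclusive means mean reaches the limit but not every replicate does; inactive means mean below the limit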;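 further: luciferase carries N-glycosylation sites so blocking glycosylation raises the light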
Large screens that a line does not name were inactive. Sampled rows, rich in hits. Any-hit rate of the full collection: about 0.92%.

CN(C)CCCNc1nc2cc(-c3ccn[nH]3)sc2c(=O)n1C	none
CC=Cc1ccc2n(c1=O)C[C@H]1[C@H](CO)[C@@H](C(=O)NC3CCC3)[C@@H]2N1Cc1ccncc1 (mixture of isomers)	none (no result: RAD54 inh, N-glyco inh)
COc1ccc(Cl)cc1NC(=O)CN(C)CC(=O)Nc1cc(OC)c(OC)c(OC)c1	N-glyco inh 32.5
O=c1[nH]c2ccc(Br)cc2c(-c2ccccc2)c1N1CCOCC1	MLL AF4-AF9 inh 25.0
CCCCCc1cc(=O)oc2c(C(CCN3CCCC(C)C3)c3ccc4c(c3)OCO4)c(OC)cc(OC)c12 (centres undefined)	none
COc1ccc(CCn2c(=N)c(C(=O)NCC3CCCO3)cc3c(=O)n4cccc(C)c4nc32)cc1 (centres undefined)	N-glyco inh 40.9
COCC(=O)N(C)C[C@@H]1Oc2ncc(-c3ccc(C#N)cc3)cc2C(=O)N([C@H](C)CO)C[C@@H]1C	none (no result: N-glyco inh)
NCCCS(=O)(=O)O	none
COC(=O)[C@@]1(Cc2ccccc2)N=C(c2ccc(OCCCO)cc2)O[C@H]1c1ccccc1	none (no result: FN deposit inh, N-glyco inh)
Cn1c(SCC(=O)c2ccc(F)cc2)ncc(C(=O)Nc2ccccc2)c1=O	N-glyco inh 36.1
COc1ccccc1NC(=O)N1CCCCN2[C@H](CO)[C@H](c3ccc(-c4ccccc4)cc3)[C@H]2C1	RAD52 inh 51.7 (no result: FN deposit inh, N-glyco inh)
O=C(/C=C/c1ccccc1Cl)c1ccc(O)cc1	N-glyco inh 30.4
C#CCOCCOCCOCCNc1nc(N2CCN(C(=O)CCCCCCCCCCNC(=O)[C@H](CO)n3cc(CCCSC)nn3)CC2)nc(N2CCN(C(=O)CCCCCCCCCCNC(=O)[C@H](CCCCN)n3cc(CCO)nn3)CC2)n1	RAD52 inh 54.7
COc1ccc(N2CCN(C(=O)C(=O)c3c(C)n(C)c4ccccc34)CC2)cc1	none
O=C1c2ccccc2C(=O)c2c1cccc2N(CCO)CCO	MLL AF4-AF9 inh 28.0
COc1ccc2nc3cc(Cl)ccc3c(C#N)c2c1	none
Cn1cccc1CNC(=S)Nc1ccccc1Cl	none (no result: RAD54 inh)
COc1ccccc1NC(=O)N1CCCCN2[C@H](CO)[C@H](c3ccc(-c4ccc(C)cc4)cc3)[C@@H]2C1	none (no result: FN deposit inh, N-glyco inh)
CN1CCN(C(=O)C[C@H]2C[C@@H]3c4cc(NC(=O)Nc5ccc(F)cc5)ccc4O[C@@H]3[C@@H](CO)O2)CC1	none (no result: N-glyco inh)
C=CCN=c1scc(-c2ccccc2)n1/N=C/c1ccccn1	MLL AF4-AF9 inh 27.9
C#CCOCCOCCOCCNc1nc(N2CCN(C(=O)CCCCCCCCCCNC(=O)Cn3cc(CCCCCN)nn3)CC2)nc(N2CCN(C(=O)CCCCCCCCCCNC(=O)[C@@H](CCSC)n3cc(CCO)nn3)CC2)n1	RAD52 inh 52.3 (no result: MLL AF4-AF9 inh, FN deposit inh)
CC(=O)Nc1ccc(NC2=C(Cl)C(=O)c3ccccc3C2=O)cc1	none (no result: RAD54 inh, FN deposit inh, N-glyco inh)
Cc1nc2nc(SCC(=O)NCCCN3CCCCC3)nn2c(C)c1Cc1ccccc1	none
Oc1cc(-c2cccnc2)cc2cccnc12	MLL AF4-AF9 inh 25.5
CO[C@H]1CN(C)C(=O)c2ccc(NC(=O)Nc3cc(Cl)cc(Cl)c3)cc2OC[C@H](C)NC[C@H]1C	RAD52 inh 54.0 (no result: N-glyco inh)
COc1cccc2c1C(=O)c1c(O)c3c(c(O)c1C2=O)C[C@@](O)(C(=O)CO)C[C@@H]3OC1CC(N)C(O)C(C)O1 (some centres undefined)	none (no result: RAD54 inh)
CN(C)CCCN(C(=O)COc1ccccc1)c1nc2ccc(F)cc2s1	none (no result: RAD54 inh)
COc1cc(CNc2ncc(-c3ccc(Br)cc3)n2C)cc(OC)c1O	MLL AF4-AF9 inh 25.3
COc1ccccc1/C=C1\SC(=S)N(CCC(=O)Nc2ccc(C(=O)O)c(O)c2)C1=O	MLL AF4-AF9 inh 25.8 (no result: RAD54 inh)
O=[N+]([O-])c1ccc2nc[nH]c2c1	none
